ChEMBL document CHEMBL1138769, “Antimitotic activity of 5-hydroxy-7-methoxy-2-phenyl-4-quinolones” (J Med Chem, 2004)
pIC50: −log10 of the molar value. Blank lines part the entries; values can stand above or below the compound they belong to.

Tests used:
[1] = tested on: K562; assay: Ability to induce cells in G2/M phase; type: functional, Homo sapiens; set-up: concentration or dose not given beside the values
Outline: (§1)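 K562 human leukemic cells exposed continuously to test compound at 5 μM for 24 h. 10⁶ cells/mL resuspended in propidium iodide, held at 4 °C overnight, analysed by flow cytometry for DNA content. Doublets and aggregates excluded on FL2-area/FL2-width plot. Fraction of population in G0/G1, S and G2/M calculated.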

[2] = tested on: NCI-60 human tumor cell line panel (Homo sapiens); assay: Growth inhibitory concentration is the concentration that reduced growth of NCI-60 cell lines by 50%
[3] = tested on: K562; assay: Ability to induce cells in G0/G1 phase; type: functional, Homo sapiens; set-up: concentration or dose not given beside the values; outline: as §1
[4] = tested on: K562; assay: Ability to induce cells in S phase; type: functional, Homo sapiens; set-up: concentration or dose not given beside the values; outline: as §1
[5] = tested on: K562; assay: Inhibitory concentration against K562 cell line; type: functional, cell-based; settings: Homo sapiens
Outline: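 MTT viability assay on exponentially growing K562 cells seeded at 3 × 10³ cells/well, grown 24 h before drug addition. After 72 h drug exposure MTT reagent added. Viability is absorbance as percent of untreated control wells. IC50 is the concentration giving 50% loss of viability. Triplicate wells, at least three separate experiments.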

SMILES: COc1cccc(-c2cc(O)c3c(O)cc(OC)cc3n2)c1
Activity [1]: 31%
GI50 [2]: 9.7 µM
Activity [3]: 28%
Activity [4]: 41%

SMILES: Oc1cccc2nc(-c3ccccc3)cc(O)c12
Activity [1]: 21%
Activity [3]: 26%
Activity [4]: 52%

SMILES: COc1cc(O)c2c(O)cc(-c3ccc(C)c(F)c3)nc2c1
Activity [1]: 18%
Activity [3]: 28%
Activity [4]: 54%

SMILES: COc1cc(O)c2c(O)cc(-c3cccc(Cl)c3)nc2c1
Activity [1]: 32%
Activity [3]: 33%
Activity [4]: 35%

SMILES: CCn1c(-c2cccc(F)c2)cc(=O)c2c(O)cc(OC)cc21
Activity [1]: 19%
Activity [3]: 53%
Activity [4]: 28%

SMILES: COc1cc(O)c2c(O)cc(-c3ccc(F)c(F)c3)nc2c1
Activity [1]: 9%
Activity [3]: 22%
Activity [4]: 69%

pIC50 [5]: 5.82
SMILES: COc1cc(O)c2c(O)cc(-c3ccccc3F)nc2c1
Activity [1]: 41%
GI50 [2]: 9.9 µM
Activity [3]: 23%
Activity [4]: 37%

SMILES: COc1cc(O)c2c(O)cc(-c3cccc(-c4ccccc4)c3)nc2c1
Activity [1]: 9%
Activity [3]: 46%
Activity [4]: 45%

pIC50 [5]: 5.74
SMILES: COc1cc(O)c2c(O)cc(-c3ccccc3)nc2c1
Activity [1]: 66%
GI50 [2]: 8.7 µM
Activity [3]: 7%
Activity [4]: 26%

SMILES: CC(=O)O[C@H]1C(=O)[C@@]2(C)[C@H]([C@H](OC(=O)c3ccccc3)[C@]3(O)C[C@H](OC(=O)[C@H](O)[C@@H](NC(=O)c4ccccc4)c4ccccc4)C(C)=C1C3(C)C)[C@]1(OC(C)=O)CO[C@@H]1C[C@@H]2O [PACLITAXEL]
Activity [1]: 71%
Activity [3]: 11%
Activity [4]: 18%

SMILES: Oc1cccc2nc(-c3cccc(F)c3)cc(O)c12
Activity [1]: 49%
Activity [3]: 17%
Activity [4]: 33%

SMILES: CCc1ccc(-c2cc(O)c3c(O)cc(OC)cc3n2)cc1
Activity [1]: 25%
Activity [3]: 26%
Activity [4]: 48%

SMILES: COc1cc(O)c2c(O)cc(-c3cccc(OC(F)(F)F)c3)nc2c1
Activity [1]: 32%
Activity [3]: 32%
Activity [4]: 35%

SMILES: COc1cc(O)c2c(O)cc(-c3ccc(OC)c(F)c3)nc2c1
Activity [1]: 20%
Activity [3]: 26%
Activity [4]: 53%

pIC50 [5]: 6.10
SMILES: COc1cc(O)c2c(O)cc(-c3cccc(F)c3)nc2c1
Activity [1]: 60%
GI50 [2]: 14.5 µM
Activity [3]: 9%
Activity [4]: 30%

pIC50 [5]: 5.52
SMILES: CC[C@]1(O)C[C@@H]2CN(CCc3c([nH]c4ccccc34)[C@@](C(=O)OC)(c3cc4c(cc3OC)N(C)[C@H]3[C@@](O)(C(=O)OC)[C@H](OC(C)=O)[C@]5(CC)C=CCN6CC[C@]43[C@@H]65)C2)C1 [VINBLASTINE]
Activity [1]: 37%
Activity [3]: 33%
Activity [4]: 30%

SMILES: COc1cc(O)c2c(O)cc(-c3cccc(C(F)(F)F)c3)nc2c1
Activity [1]: 20%
Activity [3]: 41%
Activity [4]: 38%

SMILES: COc1cc(O)c2c(O)cc(-c3ccc(F)cc3)nc2c1
Activity [1]: 10%
Activity [3]: 54%
Activity [4]: 36%

SMILES: CCn1c(-c2ccccc2)cc(=O)c2c(O)cc(OC)cc21
Activity [1]: 11%
Activity [3]: 43%
Activity [4]: 46%

SMILES: COc1cc(O)c2c(O)cc(-c3cc(F)cc(F)c3)nc2c1
Activity [1]: 18%
Activity [3]: 42%
Activity [4]: 40%

SMILES: COc1cc(O)c2c(O)cc(Cc3ccccc3)nc2c1
Activity [1]: 9%
Activity [3]: 41%
Activity [4]: 50%

SMILES: COc1cc2nc(-c3ccccc3)cc(O)c2c(OC)c1OC
Activity [1]: 5%
Activity [3]: 47%
Activity [4]: 48%

SMILES: COc1cc(O)c2c(O)cc(-c3cccnc3)nc2c1
Activity [1]: 45%
Activity [3]: 24%
Activity [4]: 31%

SMILES: COc1cc(O)c2c(O)cc(-c3cccc(CCl)c3)nc2c1
Activity [1]: 18%
Activity [3]: 30%
Activity [4]: 51%

SMILES: COc1cc(O)c2c(O)cc(-c3cccc(I)c3)nc2c1
Activity [1]: 6%
Activity [3]: 44%
Activity [4]: 50%

SMILES: COc1cc2nc(-c3ccccc3)cc(O)c2c(O)c1OC
Activity [1]: 8%
Activity [3]: 47%
Activity [4]: 45%

SMILES: COc1cc(O)c2c(O)cc(-c3cccc(Br)c3)nc2c1
Activity [1]: 12%
Activity [3]: 51%
Activity [4]: 37%
